The source of these data is ChEMBL document CHEMBL1138182, “Structure activity relationships of 5-, 6-, and 7-methyl-substituted azepan-3-one cathepsin K inhibitors” (J Med Chem, 2006).

For data set [1], the target named is T1, Cathepsin K (Homo sapiens, UniProt P43235).
T1 sequence (P43235 whole entry): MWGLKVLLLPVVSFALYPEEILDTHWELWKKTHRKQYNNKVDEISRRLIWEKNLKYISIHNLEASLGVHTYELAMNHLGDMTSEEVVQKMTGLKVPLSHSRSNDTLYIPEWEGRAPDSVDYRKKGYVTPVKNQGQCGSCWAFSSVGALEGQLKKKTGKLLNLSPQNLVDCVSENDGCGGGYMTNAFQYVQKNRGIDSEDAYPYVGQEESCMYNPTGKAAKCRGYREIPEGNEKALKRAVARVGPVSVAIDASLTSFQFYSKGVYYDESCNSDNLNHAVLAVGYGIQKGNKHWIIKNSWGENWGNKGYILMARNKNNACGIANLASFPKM
The data set can be described thus: Inhibition of human cathepsin K. The note with it: read-out: Ki app.

For the next data set, the target named is Cathepsin S (Homo sapiens, UniProt P25774). The data set can be described thus: Inhibition of human cathepsin S. The note with it: read-out: Ki app.
Chain of Cathepsin S (P25774 whole entry): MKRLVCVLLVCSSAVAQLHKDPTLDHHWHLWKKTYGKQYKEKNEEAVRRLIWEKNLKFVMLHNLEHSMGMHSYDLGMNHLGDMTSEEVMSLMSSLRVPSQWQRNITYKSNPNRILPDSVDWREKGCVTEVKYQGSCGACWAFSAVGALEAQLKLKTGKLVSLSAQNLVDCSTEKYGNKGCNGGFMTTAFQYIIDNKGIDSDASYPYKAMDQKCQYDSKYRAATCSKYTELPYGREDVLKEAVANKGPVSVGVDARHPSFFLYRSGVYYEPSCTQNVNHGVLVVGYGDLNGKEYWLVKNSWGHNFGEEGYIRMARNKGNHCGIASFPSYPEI
The target of data set [2] is T2, Cathepsin K (Rattus norvegicus, UniProt O35186).
T2 sequence (O35186 whole entry): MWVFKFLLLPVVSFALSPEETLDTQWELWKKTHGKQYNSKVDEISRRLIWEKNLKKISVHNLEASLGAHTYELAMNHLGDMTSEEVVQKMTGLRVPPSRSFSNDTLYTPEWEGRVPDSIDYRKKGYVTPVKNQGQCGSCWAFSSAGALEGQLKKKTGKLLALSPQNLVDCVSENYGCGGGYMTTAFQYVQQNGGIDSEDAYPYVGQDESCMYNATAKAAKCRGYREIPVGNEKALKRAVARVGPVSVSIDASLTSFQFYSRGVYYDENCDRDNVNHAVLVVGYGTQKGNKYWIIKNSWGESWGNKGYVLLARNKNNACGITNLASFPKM
The data set can be described thus: Inhibition of rat cathepsin K. The note with it: read-out: Ki app. The procedure, abridged:
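Recombinant enzyme; fluorogenic peptide substrate (typically Cbz-Phe-Arg-AMC) in 100 mM sodium acetate pH 5.5 with 20 mM cysteine and 5 mM EDTA, ambient temperature. Reaction started by adding enzyme to inhibitor plus substrate at variable inhibitor concentrations; AMC fluorescence (ex 360, em 460 nm) followed as progress curves. Ki,app obtained by fitting to the competitive velocity equation or the slow-binding progress-curve equation.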

In another data set the target is T3, Cathepsin L2 (Homo sapiens, UniProt O60911).
T3 sequence (O60911 whole entry): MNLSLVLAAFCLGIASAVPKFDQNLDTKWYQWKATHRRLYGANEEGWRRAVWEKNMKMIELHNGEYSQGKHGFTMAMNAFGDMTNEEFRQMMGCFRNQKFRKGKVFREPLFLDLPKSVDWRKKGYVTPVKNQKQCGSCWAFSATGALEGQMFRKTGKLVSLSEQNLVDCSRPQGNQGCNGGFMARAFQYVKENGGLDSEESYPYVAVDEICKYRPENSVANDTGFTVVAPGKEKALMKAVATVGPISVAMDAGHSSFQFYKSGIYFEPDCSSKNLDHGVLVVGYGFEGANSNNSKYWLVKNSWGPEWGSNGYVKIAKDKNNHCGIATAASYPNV
The data set can be described thus: Inhibition of human cathepsin V. The note with it: read-out: Ki app. The procedure, abridged: (§1)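 Recombinant human enzyme with fluorogenic substrate, typically Cbz-Phe-Arg-AMC, in 100 mM sodium acetate pH 5.5 with 20 mM cysteine and 5 mM EDTA, at ambient temperature. Enzyme added last to inhibitor plus substrate. AMC fluorescence read at ex 360/em 460. Progress curves at variable inhibitor concentrations were fitted for Ki,app, by competitive velocity equation or slow-binding exponential.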

In the next data set the target is Cathepsin B (Homo sapiens, UniProt P07858). The data set can be described thus: Inhibition of human cathepsin B. The note with it: read-out: Ki app. The procedure, abridged:
as §1

Another data set relates to Osteoclast. The data set can be described thus: Effect on collagen […] in osteoclast bone resorption assay. To be noted: Homo sapiens. It is filed as functional, cell-based. The procedure, abridged: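 Human osteoclastoma-derived osteoclasts on bovine cortical bone slices, incubated 48 h with a range of compound concentrations. Type-I collagen C-telopeptide release measured by ELISA.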

Data set [3] can be described thus: Half life in iv dosed Sprague-Dawley rat. It is filed as ADME, organism-based. To be noted: in vivo. The procedure, abridged:
(§2)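 Male Sprague-Dawley rats, n = 3, iv/po crossover. Dosed iv as a 1-2 mg/kg 0.5-h infusion through an indwelling femoral vein catheter, then 2-4 mg/kg oral gavage 2 days later. Vehicle: aqueous, <2% DMSO, <20% hydroxypropyl-β-cyclodextrin. Tail-vein plasma sampled at timed intervals, measured by LC/MS/MS (LLOQ 1.0-10 ng/mL). Noncompartmental analysis.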

Data set [4] can be described thus: Clearance in iv dosed Sprague-Dawley rat. Type of data set: ADME, organism-based. The note with it: in vivo. An outline of the steps: as §2
A short description of data set [5]: Volume of distribution in iv dosed Sprague-Dawley rat. It is filed as ADME, organism-based. To be noted: in vivo, read-out: Vdss. The procedure, abridged:
as §2

Data set [6] can be described thus: Oral bioavailability in Sprague-Dawley rat. It is filed as ADME, organism-based. The note with it: in vivo. An outline of the steps: as §2
The nature of data set [7]: Half life in iv dosed cynomolgus monkey. To be noted: in vivo. It is filed as ADME, organism-based, Macaca fascicularis. The procedure, abridged:
(§3)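 Cynomolgus monkeys (male, n = 3) in an iv × po crossover. Dosed by 1-h iv infusion of 1-2 mg/kg via temporary saphenous vein catheter, then 2-4 mg/kg oral gavage 7 days later. Vehicle: aqueous <2% DMSO, <20% hydroxypropyl-β-cyclodextrin. Femoral-vein plasma measured by LC/MS/MS, LLOQ 1.0-10 ng/mL. Parameters by noncompartmental methods.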

Data set [8] in a line: Clearance in iv dosed cynomolgus monkey. The note with it: in vivo. It is filed as ADME, organism-based, Macaca fascicularis. The procedure, abridged: as §3
The nature of data set [9]: Volume of distribution in iv dosed cynomolgus monkey. It is filed as ADME, organism-based, Macaca fascicularis. The note with it: in vivo, read-out: Vdss. An outline of the steps:
as §3

Data set [10] can be described thus: Oral bioavailability in cynomolgus monkey. Type of data set: ADME, organism-based, Macaca fascicularis. The note with it: in vivo. The procedure, abridged:
as §3

Data set [11] can be described thus: Protein binding in plasma. Type of data set: ADME, cell-free. To be noted: rat, read-out: PPB (converted). The procedure, abridged: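 Rat plasma; binding determined by equilibrium dialysis or ultrafiltration.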
Data set [12] can be described thus: Permeability in MDCK cells at 10 uM. Type of data set: ADME, cell-based, Canis lupus familiaris. The note with it: dog, read-out: permeability. An outline of the steps: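 MDCK cells at passage 60-80, grown in MEM + 10% FBS at 37 °C, 5% CO2, seeded on Transwells and assayed 3 days after seeding. After ~1 h equilibration in HBSS with 25 mM glucose and 25 mM HEPES, 10 µM compound (1% DMSO final) was added apically. Basolateral concentration measured by LC/MS/MS over 3600 s, Papp calculated, duplicates, propranolol and mannitol controls.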

Data set [13] is described as follows: Permeability in artificial membrane. It is filed as ADME, cell membranes. To be noted: PAMPA; read-out: permeability. Background: PAMPA measures passive passage across an artificial lipid membrane.

With `CC(C)C[C@H](NC(=O)c1cc2ccccc2o1)C(=O)N[C@@H]1C[C@@H](C)CN(S(=O)(=O)c2ccccn2)CC1=O`, the values for the Ki on Cathepsin K [1], on Cathepsin S and at Cathepsin K [2] were 30 nM, 300 nM and above 1000 nM, respectively.

In the case of `CC(C)C[C@H](NC(=O)c1cc2ccccc2o1)C(=O)N[C@H]1CC[C@@H](C)N(S(=O)(=O)c2ccccn2)CC1=O` [RELACATIB], the Ki on Cathepsin L2 stood at 0.063 nM; on Cathepsin S, 1.6 nM; at Cathepsin B, 13 nM; at Cathepsin K [2], 8 nM. The compound further yielded an IC50 in the data set on Osteoclast of 22 nM. Besides, the half-life in [3] worked out at 109 min; in data set [7], 168 min. For the same compound, the clearance in data set [4] worked out at 19.5 mL/min/kg; in [8] it was 11.7 mL/min/kg. The Vd in data set [5] was 1.79 L/kg; in data set [9] it was 0.95 L/kg. Moreover, the bioavailability in data set [6] was 89.4%; in data set [10], 27.6%. Also, the fraction unbound in data set [11] was 0.032. The Papp at 10 µM in data set [12] was determined as 47 ×10⁻⁶ cm/s. In data set [13], the Papp turned out to be 47 ×10⁻⁶ cm/s.

As for `CC(C)C[C@H](NC(=O)c1cc2ccccc2o1)C(=O)N[C@H]1CC[C@H](C)N(S(=O)(=O)c2ccccn2)CC1=O`, the figures for the Ki on Cathepsin S and on Cathepsin K [2] were 42 nM and 680 nM, respectively.

Turning to `CC(C)C[C@H](NC(=O)c1cc2ccccc2o1)C(=O)N[C@@H]1CC[C@@H](C)N(S(=O)(=O)c2ccccn2)CC1=O`, the Ki on Cathepsin S was found to be 92 nM; at Cathepsin K [2] it was 430 nM.

Turning to `CC(C)C[C@H](NC(=O)c1cc2ccccc2o1)C(=O)N[C@H]1CCCN(S(=O)(=O)c2ccccn2)CC1=O`, the Ki at Cathepsin L2 worked out at 1.8 nM. This compound also yielded an IC50 in the data set with Osteoclast of 63 nM. In data set [7], this compound gave a half-life of 36.5 min. The clearance in [8] worked out at 13.9 mL/min/kg. For the same compound, the Vd in [9] was 0.72 L/kg. The same compound came in with a bioavailability in data set [10] of 7.3%. Besides, the fraction unbound in [11] was 0.03. Further, in data set [12], the Papp at 10 µM stood at 57 ×10⁻⁶ cm/s. Also, the Papp in [13] stood at 53 ×10⁻⁶ cm/s.

For `CC(C)C[C@H](NC(=O)c1cc2ccccc2o1)C(=O)N[C@H]1C(=O)CN(S(=O)(=O)c2ccccn2)CC[C@@H]1C`, the Ki on Cathepsin K [1] is 19 nM; on Cathepsin B, above 1000 nM.

Regarding `CC(C)C[C@H](NC(=O)c1cc2ccccc2o1)C(=O)N[C@@H]1CC[C@H](C)N(S(=O)(=O)c2ccccn2)CC1=O`, the Ki on Cathepsin S amounted to 110 nM; on Cathepsin K [2], 790 nM.

Take `CC(C)C[C@H](NC(=O)c1cc2ccccc2o1)C(=O)N[C@H]1C[C@H](C)CN(S(=O)(=O)c2ccccn2)CC1=O`: the Ki came to 0.14 nM at Cathepsin K [1], 5.8 nM on Cathepsin S and 73 nM at Cathepsin K [2]. This compound showed a 50% inhibitory concentration (IC50) in the data set with Osteoclast of 35 nM. This compound yielded a half-life in data set [3] of 51.6 min. This compound registered a clearance in data set [4] of 34.4 mL/min/kg. In addition, in data set [5], the Vd is 1.46 L/kg. The compound further registered a bioavailability in data set [6] of 26.2%. Further, the fraction unbound in data set [11] is 0.044. Also, the Papp at 10 µM in [12] was determined as 49 ×10⁻⁶ cm/s. Besides, in data set [13], the Papp amounted to 56 ×10⁻⁶ cm/s.

As to `CC(C)C[C@H](NC(=O)c1cc2ccccc2o1)C(=O)N[C@H]1C(=O)CN(S(=O)(=O)c2ccccn2)CC[C@H]1C`, the Ki at Cathepsin K [1] is 42 nM; at Cathepsin B, above 1000 nM.

As to `CC(C)C[C@H](NC(=O)c1cc2ccccc2o1)C(=O)N[C@@H]1C(=O)CN(S(=O)(=O)c2ccccn2)CC[C@H]1C`, the Ki was 1.5 nM at Cathepsin K [1] and above 1000 nM on Cathepsin B.

Consider `CC(C)C[C@H](NC(=O)c1cc2ccccc2o1)C(=O)N[C@H]1C[C@@H](C)CN(S(=O)(=O)c2ccccn2)CC1=O`, for which the figures for the Ki on Cathepsin K [1], at Cathepsin S and on Cathepsin K [2] were 29 nM, 350 nM and above 1000 nM, respectively.

Turning to `CC(C)C[C@H](NC(=O)c1cc2ccccc2o1)C(=O)N[C@@H]1C(=O)CN(S(=O)(=O)c2ccccn2)CC[C@@H]1C`, the Ki on Cathepsin K [1] was found to be 0.0099 nM; on Cathepsin B, 32 nM. For the same compound, in the data set on Osteoclast, half-maximal inhibition (IC50) was put at 20 nM. In data set [3], this compound showed a half-life of 58.5 min. The clearance in data set [4] was determined as 80.5 mL/min/kg. The Vd in [5] amounted to 4.7 L/kg. The same compound came in with a bioavailability in data set [6] below 5.4%. The fraction unbound in [11] was 0.053. The Papp at 10 µM in data set [12] came out at 55 ×10⁻⁶ cm/s. Besides, the Papp in data set [13] came out at 68 ×10⁻⁶ cm/s.

As for `CC(C)C[C@H](NC(=O)c1cc2ccccc2o1)C(=O)N[C@@H]1C[C@H](C)CN(S(=O)(=O)c2ccccn2)CC1=O`, the Ki came to 4.5 nM at Cathepsin K [1], 8.3 nM at Cathepsin S and 660 nM on Cathepsin K [2].

By IC50 is commonly meant the concentration needed to halve the response being measured. For orientation: half-life means how long it takes for the measured level to halve. The term clearance denotes the rate of elimination divided by the concentration. The term bioavailability denotes dose-corrected exposure relative to a reference, in per cent.
